Measured values reported in ChEMBL document CHEMBL1157149, “Phosphonate-linked pyrrolo[2,1-c][1,4]benzodiazepine conjugates: synthesis, DNA-binding affinity and cytotoxicity” (2008).
Active and inactive are the calls of the source. The calls are words filed in the database; no cut-off is given here.

Assays:
DNA = experiment: Binding affinity to calf thymus DNA assessed as change in thermal stability at pH 7.0 after 18 hrs by thermal denaturation assay; assay type: nucleic-acid assay; settings: Bos taurus
Procedure, shortened: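 CT-DNA duplex at 100 µM (in phosphate) with ligand at 20 µM (1:5 ligand/DNA molar ratio) in 10 mM sodium phosphate, 1 mM EDTA, pH 7.00; compound added from concentrated MeOH solution. Incubated at 37 °C for 18 h. Absorbance at 260 nm followed while heating at 1 °C/min over 40–90 °C. Tm taken from dA260/dT derivative maxima; ΔTm relative to DNA alone.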

[1] = molecular target: T1, Type II restriction enzyme BamHI (Bacillus amyloliquefaciens) (UniProt P23940); experiment: Inhibition of BamH1 assessed as inhibition of pBR322 DNA cleavage
T1 sequence (whole entry): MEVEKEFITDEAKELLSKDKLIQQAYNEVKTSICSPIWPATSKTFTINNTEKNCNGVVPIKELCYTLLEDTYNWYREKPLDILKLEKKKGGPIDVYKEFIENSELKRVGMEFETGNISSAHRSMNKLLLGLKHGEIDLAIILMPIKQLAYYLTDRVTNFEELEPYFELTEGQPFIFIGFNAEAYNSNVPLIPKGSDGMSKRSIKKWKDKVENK
Procedure, shortened: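 PBD stocks were 100 μM in DMSO. Plasmid pBR322 (500 ng, single BamHI site) was preincubated with compound in 16 μL for 16 h at 37 °C. BamHI (20 U) and its buffer were then added to 20 μL, and digestion ran 1 h at 37 °C. Cut and uncut forms were resolved on 1% agarose in TAE (80 V, 2 h) and stained with ethidium bromide.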

A2780 = experiment: Cytotoxicity against human A2780 cells after 48 hrs by SRB method; settings: A2780, 48 h
SiHa = experiment: Cytotoxicity against human SiHa cells after 48 hrs by SRB method
PC-3 = experiment: Cytotoxicity against human PC3 cells after 48 hrs by SRB method; settings: PC-3, 48 h
COLO 205 = experiment: Cytotoxicity against human Colo205 cells after 48 hrs by SRB method; settings: COLO 205, 48 h
[2] = Cytotoxicity against human DWD cells after 48 hrs by SRB method
[3] = Cytotoxicity against human GURAV cells after 48 hrs by SRB method
MCF7 = experiment: Cytotoxicity against human MCF7 cells after 48 hrs by SRB method; settings: MCF7, 48 h
KB = experiment: Cytotoxicity against human KB cells after 48 hrs by SRB method
[4] = Cytotoxicity against human melanoma cancer cells after 24 hrs by SRB method; assay type: functional; settings: Melanoma cell
[5] = Cytotoxicity against human prostate cancer cells after 24 hrs by SRB method; assay type: functional; settings: Cancer cell lines
[6] = Cytotoxicity against human lung cancer cells after 24 hrs by SRB method; assay type: functional; settings: Cancer cell lines
[7] = Cytotoxicity against human ovarian cancer cells after 24 hrs by SRB method; assay type: functional; settings: Cancer cell lines
[8] = Cytotoxicity against human leukemia cells after 48 hrs by SRB method; settings: Leukemia cell
CCRF-CEM [9] = experiment: Cytotoxicity against human CCRF-CEM cells after 24 hrs by SRB method; assay type: functional
MOLT-4 = experiment: Cytotoxicity against human MOLT4 cells after 24 hrs by SRB method; assay type: functional; settings: MOLT-4, 24 h
[10] = Cytotoxicity against human breast cancer cells after 24 hrs by SRB method; assay type: functional; settings: Cancer cell lines
K562 = experiment: Cytotoxicity against human K562 cells after 48 hrs by SRB method; settings: K562, 48 h
CCRF-CEM [11] = experiment: Cytotoxicity against human CCRF-CEM cells after 48 hrs by SRB method; settings: read-out: pLC50 (the source's name) (converted)
HL-60 = experiment: Cytotoxicity against human HL60 cells after 48 hrs by SRB method; settings: HL-60, 48 h
A549 = experiment: Cytotoxicity against human A549 cells after 48 hrs by SRB method; settings: A549, 48 h
RPMI-8226 = experiment: Cytotoxicity against human RPMI8226 cells after 24 hrs by SRB method; assay type: functional; settings: RPMI-8226, 24 h
[12] = Cytotoxicity against human renal cancer cells after 24 hrs by SRB method; assay type: functional; settings: Cancer cell lines
[13] = Cytotoxicity against human colon cancer cells after 24 hrs by SRB method; assay type: functional; settings: Cancer cell lines
[14] = Cytotoxicity against human leukemia cells after 24 hrs by SRB method; assay type: functional; settings: Leukemia cell, read-out: pTGI (converted)
SR = experiment: Cytotoxicity against human SR cells after 24 hrs by SRB method; assay type: functional
[15] = Cytotoxicity against human CNS cancer cells after 48 hrs by SRB method; settings: Cancer cell lines
[16] = read-out: pLC50 (the source's name) (converted)

Q: Which ΔTm (DNA) does the source give for CCOP(=O)(CCCN1CCN(CCCOc2cc3c(cc2OC)C(=O)N2CCC[C@H]2C=N3)CC1)OCC here?
A: Its ΔTm is 9.9 °C.

Q: And the Activity [1]?
A: Its Activity is “Active”.

Q: What does the source list for CCOP(=O)(CCCN1CCN(CCCCCOc2cc3c(cc2OC)C(=O)N2CCC[C@H]2C=N3)CC1)OCC?
A: ΔTm (DNA): 10 °C; GI50 (A2780): 2.02 µM; GI50 (SiHa): 2.46 µM; GI50 (PC-3): 30.5 µM; Activity [1]: Active; GI50 (COLO 205): 2.39 µM; GI50 [2]: 0.18 µM; GI50 [3]: 2.18 µM; GI50 (MCF7): 2.21 µM

Q: With COc1cc2c(cc1OCCCN1CCN(C)CC1)N=C[C@@H]1CCCN1C2=O as the compound, how does the ΔTm (DNA) read?
A: Its ΔTm is 6.9 °C.

Q: Which ΔTm (DNA) does the source give for CCOP(=O)(CCCN1CCN(CCCCOc2cc3c(cc2OC)C(=O)N2CCC[C@H]2C=N3)CC1)OCC here?
A: Its ΔTm is 7.1 °C.

Q: With CCOP(=O)(CCN1CCN(CCCOc2cc3c(cc2OC)C(=O)N2CCC[C@H]2C=N3)CC1)OCC as the compound, how does the ΔTm (DNA) read?
A: The ΔTm was 9 °C.

Q: What about the Activity [1] of the same compound?
A: Its Activity is “Active”.

Q: Which ΔTm (DNA) does the source give for CCOP(=O)(CCCOc1cc2c(cc1OC)C(=O)N1CCC[C@H]1C=N2)OCC here?
A: Its ΔTm is 4.5 °C.

Q: And the GI50 (SiHa)?
A: The GI50 was 2.1 µM.

Q: What about the GI50 [2] of the same compound?
A: The GI50 was 2.2 µM.

Q: And the GI50 (KB)?
A: The GI50 was 2.11 µM.

Q: What about the GI50 (MCF7) of the same compound?
A: The GI50 was 2.02 µM.

Q: What does the source list for COc1cccc2c1C(=O)c1c(O)c3c(c(O)c1C2=O)C[C@@](O)(C(=O)CO)C[C@@H]3O[C@H]1C[C@H](N)[C@H](O)[C@H](C)O1 [DOXORUBICIN]?
A: GI50 (A2780): 0.17 µM; GI50 (SiHa): 0.18 µM; GI50 (COLO 205): 0.14 µM; GI50 [2]: 0.11 µM; GI50 [3]: 0.17 µM; GI50 (KB): 0.17 µM; GI50 (MCF7): 0.18 µM

Q: Which results are given for CCOP(=O)(CCN1CCN(CCCCCOc2cc3c(cc2OC)C(=O)N2CCC[C@H]2C=N3)CC1)OCC?
A: ΔTm (DNA): 7.2 °C; GI50 [4]: 7.76 µM; CC50 [4, 16]: 81.3 µM; TGI ([4]; read-out: pTGI (converted)): 30.2 µM; GI50 [5]: 17.8 µM; CC50 [5, 16]: 100 µM; TGI ([5]; read-out: pTGI (converted)): 63.1 µM; GI50 (A2780): 0.17 µM; GI50 [6]: 10 µM; CC50 [6, 16]: 100 µM; TGI ([6]; read-out: pTGI (converted)): 45.7 µM; GI50 [7]: 13.8 µM; CC50 [7, 16]: 100 µM; TGI ([7]; read-out: pTGI (converted)): 55 µM; GI50 [8]: 1.95 µM; CC50 [8, 16]: 100 µM; GI50 (CCRF-CEM [9]): 1.91 µM; GI50 (MOLT-4): 2.14 µM; CC50 (MOLT-4; [16]): > 100 µM; TGI (MOLT-4; read-out: pTGI (converted)): 6.31 µM; GI50 [10]: 5.62 µM; CC50 [10, 16]: 95.5 µM; TGI ([10]; read-out: pTGI (converted)): 33.1 µM; GI50 (K562): 2.34 µM; CC50 (K562; [16]): > 100 µM; TGI (K562; read-out: pTGI): > 100 µM; CC50 (CCRF-CEM [11]): > 100 µM; GI50 (SiHa): 0.21 µM; GI50 (HL-60): 1.82 µM; CC50 (HL-60; [16]): > 100 µM; TGI (HL-60; read-out: pTGI (converted)): 8.32 µM; GI50 (A549): 2.64 µM; GI50 (PC-3): 1.98 µM; GI50 (RPMI-8226): 2.29 µM; CC50 (RPMI-8226; [16]): > 100 µM; GI50 [12]: 9.77 µM; CC50 [12, 16]: 95.5 µM; TGI ([12]; read-out: pTGI (converted)): 53.7 µM; Activity [1]: Active; GI50 (COLO 205): 1.87 µM; GI50 [3]: 0.17 µM; GI50 (KB): 1.92 µM; GI50 [13]: 10 µM; CC50 [13, 16]: 93.3 µM; TGI ([13]; read-out: pTGI (converted)): 46.8 µM; TGI [14]: 12.3 µM; GI50 (SR): 1.38 µM; CC50 (SR; [16]): 30.9 µM; TGI (SR; read-out: pTGI (converted)): 4.27 µM; GI50 [15]: 3.02 µM; CC50 [15, 16]: 89.1 µM; TGI ([15]; read-out: pTGI (converted)): 30.2 µM; GI50 (MCF7): 2.01 µM

Q: Which ΔTm (DNA) does the source give for COc1cc2c(cc1O)N=C[C@@H]1CCCN1C2=O here?
A: The ΔTm was 0.7 °C.
